Screens deposited in PubChem by several laboratories.
PKA-R2B act = PKA-R2B complex activation. P22694+P31323. PKA-R2B holoenzyme dissociation, Cy5-IP20 fluorescence polarization; R2B truncated from residue 108, S112A mutant; 0% DMSO only, 100% 113 µM cGMP. activation, % at 11.4 µM. actives 0.079% (n = 340,000). AID 504700;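 active = activation above a cutoff set at the mean over all compounds plus 3 SD, cut at about 18% in these data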;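 note: higher means more holoenzyme dissociation and a rise in polarization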
HNF4A DNA FP = change in binding of human HNF4 alpha to DNA; AID 1224865; activity change, % at 10 µM; actives 0.3% (n = 360,000); HNF4a-FITC DNA binding, fluorescence polarization, 1 h; in the data active = activity change above about 30%, passing the limit was not always enough
TPT1 inhibitor = C. albicans TPT1 enzyme inhibition. recombinant caTPT1, FP RNA substrate dephosphorylation. inhibition, % at 5 µM. actives 0.81% (n = 300,000);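 active = inhibition above the mean of all tested compounds plus 3 SD, set per screening campaign, cut at about 24% in these data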;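 note: plate controls were DMSO alone for no effect and ferristatin control at 100 nM for full effect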
Rpn11 inh = Rpn11 (human) deubiquitinase inhibition. AID 588493. human 26S proteasome, Ub4-pepOG fluorescence polarization; 20S core pre-blocked with epoxomicin. O00487. calls only at 20 µM. actives 0.59% (n = 360,000);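 active = inhibition at 20 µM, scaled to each plate's controls, above about 33%, limit read from the data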
Target sequence (O00487 whole entry, looked up): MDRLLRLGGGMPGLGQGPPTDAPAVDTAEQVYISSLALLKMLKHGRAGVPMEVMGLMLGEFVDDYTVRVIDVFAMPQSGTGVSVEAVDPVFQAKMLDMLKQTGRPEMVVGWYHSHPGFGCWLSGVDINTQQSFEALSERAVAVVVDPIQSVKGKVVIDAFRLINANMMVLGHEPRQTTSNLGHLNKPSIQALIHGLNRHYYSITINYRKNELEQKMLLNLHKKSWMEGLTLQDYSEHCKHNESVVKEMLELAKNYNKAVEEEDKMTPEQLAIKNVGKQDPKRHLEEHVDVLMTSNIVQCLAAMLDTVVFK
CSN inh = inhibitors of human CSN-mediated cullin deneddylation | Q92905 | Purified CSN, SCF-Nedd8-OG deneddylation, fluorescence polarization | inhibition, % at 12.5 µM | actives 0.38% (n = 360,000) | AID 651999;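 active = pattern-corrected inhibition above about 35%, with an unprinted fluorescence ratio check between 0.5 and 1.5, limit read from the data, passing the limit was not always enough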;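 note: 0% = enzyme with substrate and 100% = substrate without enzyme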
Target sequence (Q92905 whole entry, looked up, one chain of several): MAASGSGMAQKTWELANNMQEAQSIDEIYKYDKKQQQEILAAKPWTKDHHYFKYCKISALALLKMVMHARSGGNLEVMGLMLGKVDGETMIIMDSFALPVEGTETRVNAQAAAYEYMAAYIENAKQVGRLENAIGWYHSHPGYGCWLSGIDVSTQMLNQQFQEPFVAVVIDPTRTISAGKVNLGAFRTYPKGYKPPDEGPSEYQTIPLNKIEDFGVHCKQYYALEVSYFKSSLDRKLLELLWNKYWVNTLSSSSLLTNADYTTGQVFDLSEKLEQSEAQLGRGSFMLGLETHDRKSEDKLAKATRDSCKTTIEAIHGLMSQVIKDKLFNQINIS
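Material: human Csn5 produced in HEK293T cells; Input: enzyme 0.24 nM; Reagent: SCFSkp2-Nedd8OG substrate at 10 nM final; Dosing: 12.5 µM compound; Incubation: 90 min reaction at room temperature; Detection: fluorescence polarization of the substrate; Evaluation: % inhibition of substrate cleavage by Csn5; Control set: substrate-only high control, full reaction low control.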
PKA-R1A act = PKA-R1A complex activation; PKA-R1A dissociation, Cy5-IP20 fluorescence polarization; scaled: DMSO 0%, 113 µM cGMP 100%; AID 504707; activation, % at 11.4 µM; actives 0.083% (n = 340,000); P00514+P68181;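 active = percent activation above the mean of all tested compounds plus 3 SD, cut at about 19% in these data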;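 note: higher means more PKAc released from R1A so a rise in polarization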
caTPT1 confirm = TPT1 (C. albicans) inhibition, confirmation; AID 2149; actives 74% (n = 2,400); shares compounds with TPT1 inhibitor; recombinant caTPT1, fluorescence polarization, RNase T1 coupled; inhibition, % at 5 µM;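 active = inhibition above the primary screen limit, the mean inhibition of all tested compounds plus 3 SD, cut at about 25% in these data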
RNase T1 counter = blocks Aspergillus oryzae RNase T1, a TPT1 counter-screen; actives 83% (n = 2,400); AID 2153; shares compounds with TPT1 inhibitor; RNase T1 cleavage, fluorescence polarization, 1536-well; inhibition, % at 5 µM;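 active = inhibition above the solvent-only control well mean plus 3 SD, limit set per screening run, cut at about 23% in these data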;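 note: plate controls were DMSO wells with enzyme for no effect and wells without RNase T1 for full effect; inhibitors block cleavage so intact labeled substrate keeps polarization high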
The depositor's hits bear a star; i = inactive; . = not tested or not shown. Rows were chosen to be rich in hits. Some 1.6% of all compounds tested hit in one or more screens of this group.

SMILES	PKA-R2B act	HNF4A DNA FP	TPT1 inhibitor	Rpn11 inh	CSN inh	PKA-R1A act	caTPT1 confirm	RNase T1 counter
Cc1cccc(N=Cc2c(O)n(-c3ccccc3C)c(=O)[nH]c2=O)c1	-3	1	3	i	-1	2	.	.
Cc1ccccc1N1C(=O)/C(=C/c2ccco2)C(=O)NC1=S	.	.	80*	.	.	.	80*	14
CC1=NN(c2ccccc2)C(=O)C1/C=C1/C(=O)NC(=O)N(c2cc(C)cc(C)c2)C1=O (stereo unspecified)	2	2	29*	i	2	-5	32*	50*
O=C(O)Cn1cc(/C=C2\C(=O)NC(=O)N(c3ccc(Br)cc3)C2=O)c2ccccc21	-7	-4	37*	i	-2	5	41*	51*
Clc1ccc(NC2=NCCCS2)cc1Cl	-3	3	2	i	1	-5	.	.
CCOc1ccc(N2C(=O)/C(=C/c3ccco3)C(=O)NC2=S)cc1	8	-69	47*	.	104	14	16	20
COc1ccc(/C=C/C(=O)NC(=S)N2C[C@H]3C[C@H](C2)c2cccc(=O)n2C3)cc1OC	-3	3	-3	i	5	0	.	.
C[C@]12CCC3C(CC[C@H]4C[C@H](N)CC[C@]34C)C1CC[C@H]2O (stereo partly specified)	15	-1	-2	i	3	1	.	.
COc1ccc(CN2C(=O)NC(=O)/C(=C/c3cc(OC)c(OC)c(OC)c3)C2=O)cc1	1	-2	20	i	5	-2	.	.
O=C(O)c1ccc(/C=C/c2nc3ccccc3c(=O)n2-c2ccc(Br)cc2)cc1	-1	2	-1	i	3	0	.	.
C[C@H](CO)N1C[C@H](C)[C@@H](CN(C)C(=O)Oc2ccc3ccccc3c2)OCc2cn(nn2)CCCC1=O	-4	0	.	i	7	-2	.	.
CCC(=NCC1CCCO1)c1c(O)[nH]c(=O)[nH]c1=O (stereo unspecified)	-9	-5	-4	i	-2	-1	.	.
COc1ccccc1C(=O)Nc1ccc2c(c1)CC1(C(=O)N(C)C(=O)N(C)C1=O)C1CCCN21 (stereo unspecified)	4	7	15	i	8	-8	.	.
Cc1ccc(N2C(=O)NC(=O)/C(=C/C=C/c3ccco3)C2=O)cc1	-13	7	28*	i	31	-5	35*	52*
O=c1[nH]c(=O)n(Cc2ccccc2)c(O)c1C=NCCCn1ccnc1	1	20	48*	i	9	-4	35*	45*
O=c1[nH]c(=O)n(CCc2ccccc2)c(O)c1C=NCCCn1ccnc1	2	0	4	i	3	-6	.	.
CCOC(=O)c1c(/N=C/C2C(=O)NC(=S)NC2=O)sc2c1CCC2	.	94	113*	.	14	.	20	33*
C=CCn1c(O)c(C=NCCN2CCNCC2)c(=O)[nH]c1=O	2	3	5	i	-7	-2	.	.
CNS(=O)(=O)c1ccc(N=Cc2c(O)n(-c3ccccc3)c(=O)[nH]c2=O)cc1	-5	0	28*	i	7	-1	17	25*
Cn1c(O)c(/C=C2\C=Nc3ccc(Br)cc32)c(=O)n(C)c1=O	-8	4	28*	i	8	-8	3	6
O=c1[nH]c(=O)n(CCC2=CCCCC2)c(O)c1C=NCCN1CCNCC1	-11	27	27*	.	18	-11	44*	55*
Cn1cccc1C1CCCN1CC(=O)Nc1ccc(C#N)c(Cl)c1 (stereo unspecified)	4	3	.	i	1	-13	.	.
COc1ccc(-c2nn(CCC#N)cc2C(=O)NCc2ccccc2)cc1[N+](=O)[O-]	9	3	.	i	4	-6	.	.
Cc1cccc(N2C(=O)NC(=O)/C(=C\c3ccc4c(c3)CCCN4Cc3ccccc3)C2=O)c1	8	-4	92*	.	33	-3	152*	141*
O=c1[nH]c(=O)n(-c2cccc(Cl)c2)c(O)c1/C=N/c1ccccn1	-6	11	30*	i	2	3	18	24*
SMILES	PKA-R2B act	HNF4A DNA FP	TPT1 inhibitor	Rpn11 inh	CSN inh	PKA-R1A act	caTPT1 confirm	RNase T1 counter
Cc1cccc(-n2c(O)c(/C=C/C=Nc3ccccc3)c(=O)[nH]c2=O)c1	11	163	183*	.	8	-5	187*	173*
Cc1cc(C)cc(-n2c(O)c(C=Nc3ccc(N4CCOCC4)cc3)c(=O)[nH]c2=S)c1	2	-1	35*	i	12	-11	57*	73*
O=C1NC(=O)N(c2ccccc2F)C(=O)/C1=C/c1cn(CC(=O)N2CCOCC2)c2ccccc12	.	.	28*	.	.	.	10	21
CC(C)N=C(NC(C)C)N1CC1	-5	-1	.	i	-2	-8	.	.
O=C1NC(=O)N(c2ccccc2)C(=O)/C1=C\c1ccc([N+](=O)[O-])o1	.	.	16	.	.	.	.	.
CCN(CC)c1ccc(N=Cc2c(O)n(-c3ccc(Cl)cc3)c(=O)[nH]c2=O)cc1	-3	45	27*	.	49	6	58*	72*
O=C1CC(=O)N(c2ccc(Cl)cc2)C(=O)N1	7	12	14	i	14	-2	.	.
O=c1[nH]c(=O)n(Cc2ccccc2)c(O)c1/C=C1\C=Nc2ccccc21	-9	4	58*	.	5	13	18	27*
Cc1c(C=O)c2ccccc2n1Cc1ccccc1	-4	2	-1	i	-1	1	.	.
COc1ccc2[nH]c3c(c2c1)CCNC3C (stereo unspecified)	1	3	2	i	-4	-4	.	.
Cn1c(O)c(C=Nc2ccc(Br)cc2)c(=O)n(C)c1=O	2	-4	-3	i	3	-4	.	.
N#CC(C#N)=Cc1ccc(-c2ccccc2)o1	.	.	37*	.	.	.	36*	64*
Cc1cccc(OCC(=O)N2CCN(Cc3ccc4c(c3)OCO4)CC2)c1	-14	-2	-1	i	-1	0	.	.
O=c1[nH]c(=S)n(-c2ccc(F)cc2)c(O)c1/C=N/N1CCOCC1	5	-2	7	i	2	3	.	.
CCCCn1c(NC(=O)c2ccc(Br)o2)c(C(=O)OCC)c2nc3ccccc3nc21	7	0	11	i	21	4	.	.
O=C(/C=C/c1ccccc1)NCCc1cnc[nH]1	-14	2	-5	i	5	-8	.	.
